Experiments:
[1] = Acute toxicity in ip dosed albino mouse assessed as mortality measured for 5 days; type: organism-based; settings: in vivo
Method in brief: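 Graded intraperitoneal doses, five animals per group; approximate LD50 estimated from mortality recorded over the 5 days after dosing.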

[2] = system: Mus musculus; experiment: Antidepressant activity in ip dosed mouse assessed as prevention of reserpine-induced ptosis; type: functional
Method in brief: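 Mice dosed ip with test compound; reserpine given to induce ptosis (adapted Petersen et al. method). The percentage of mice with ptosis prevented was recorded. ED50 (mg/kg) derived by the Finney method.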

[3] = system: Rattus norvegicus; experiment: Antidepressant activity in ip dosed rat assessed as prevention of tetrabenazine-induced ptosis; type: functional
Method in brief: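 Rats dosed ip; tetrabenazine used to induce ptosis (modified Giurgea et al. method). ED50 (mg/kg) derived by the Finney method from prevention of ptosis.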

Question: With `Br.CCn1c2c(c3ccccc31)CCCC2(CC)CCN(C)C` (centres undefined) as the compound, how does the LD50 at 120 h [1] read?
Answer: The LD50 at 120 h was 175 mg/kg.

Question: And the ED50 [2]?
Answer: Its ED50 is 0.7 mg/kg.

Question: For `CCn1c2c(c3cc(Cl)ccc31)CCCC2(C)CCN(C)C.Cl` (centres undefined), which ED50 [2] is on record?
Answer: The ED50 was 0.19 mg/kg.

Question: For `CCc1cccc2c3c(n(CC)c12)C(C)(CCN(C)C)CCC3.O=C(O)/C=C/C(=O)O` (centres undefined), which ED50 [2] is on record?
Answer: Its ED50 is 19 mg/kg.

Question: What does the source list for `CN(C)CCC1(C)CCCc2c1n(C)c1ccccc21.Cl` (centres undefined)?
Answer: LD50 at 120 h [1]: 125 mg/kg; ED50 [2]: 0.8 mg/kg

Question: With `CCCn1c2c(c3ccccc31)CCCC2(C)CCN(C)C.Cl` (centres undefined) as the compound, how does the LD50 at 120 h [1] read?
Answer: The LD50 at 120 h was 125 mg/kg.

Question: What about the ED50 [2] of the same compound?
Answer: The ED50 was 0.4 mg/kg.

Question: Which ED50 [3] does the source give for `CCn1c2c(c3ccccc31)CCCC2(C)CCN(C)C.Cl` (centres undefined) here?
Answer: The ED50 was 3.3 mg/kg.

Question: And the LD50 at 120 h [1]?
Answer: Its LD50 at 120 h is 125 mg/kg.

Question: What about the ED50 [2] of the same compound?
Answer: The ED50 was 0.12 mg/kg.

Question: With `CCn1c2c(c3ccccc31)CCCC2(C)CCNC.Cl` (centres undefined) as the compound, how does the LD50 at 120 h [1] read?
Answer: Its LD50 at 120 h is 125 mg/kg.

Question: And the ED50 [2]?
Answer: Its ED50 is 1.6 mg/kg.

Question: With `CN(C)CCC1CCCc2c1n(C)c1ccccc21.Cl` (centres undefined) as the compound, how does the LD50 at 120 h [1] read?
Answer: Its LD50 at 120 h is 125 mg/kg.

Question: And the ED50 [2]?
Answer: The ED50 was 5 mg/kg.

Question: Which ED50 [2] does the source give for `CN(C)CC1CCCc2c1[nH]c1ccc(Cl)cc21` (centres undefined) here?
Answer: The ED50 was over 30 mg/kg.

Question: Which ED50 [2] does the source give for `Br.CCn1c2c(c3ccccc31)CCC2(C)CCN(C)C` (centres undefined) here?
Answer: Its ED50 is 0.75 mg/kg.

Question: With `CCn1c2c(c3ccccc31)CCCCC2(C)CCN(C)C.Cl` (centres undefined) as the compound, how does the LD50 at 120 h [1] read?
Answer: The LD50 at 120 h was 85 mg/kg.

Question: What about the ED50 [2] of the same compound?
Answer: Its ED50 is 0.27 mg/kg.

Question: With `CN(C)CCC=C1c2ccccc2CCc2ccccc21` [AMITRIPTYLINE] as the compound, how does the ED50 [3] read?
Answer: Its ED50 is 37 mg/kg.

Question: And the LD50 at 120 h [1]?
Answer: The LD50 at 120 h was 94 mg/kg.

Question: And the ED50 [2]?
Answer: Its ED50 is 4.7 mg/kg.

Question: Which ED50 [3] does the source give for `CN(C)CCCN1c2ccccc2CCc2ccccc21` [IMIPRAMINE] here?
Answer: Its ED50 is 22.6 mg/kg.

Question: What about the ED50 [2] of the same compound?
Answer: Its ED50 is 6 mg/kg.
